Most compounds without a hit are left out; they make up all but 11% or so of the library.
SF-1 act = activators of human SF-1, primary screen, cell-based, CHO-K1, Gal4-SF-1 LBD, luciferase luminescence; activation, % at 10 µM; AID 522, 2006; CHO-K1 Gal4-SF-1 LBD luciferase reporter; % increase over DMSO SF-1-specific signal; Steroidogenic factor 1 (Homo sapiens), Q13285; 65,000 compounds, 1.9% hits;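 active = activation above the mean activation of all tested compounds plus 3 SD, cut at about 50% in these data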
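Material: Transient Gal4-SF-1 LBD reporter, CHO-K1 | Input: 4,000 cells/well | Dosing: One dose, 10 µM compound, 1% DMSO | Incubation: 20 h compound treatment, 37 °C | Detection: SteadyLite luciferase luminescence | Evaluation: Percent activation relative to DMSO median and mock-transfected background | Benchmarks: DMSO-treated SF-1-transfected cells as negative, DMSO-treated mock-transfected cells lacking SF-1 as background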
D1 allo mod = D1 CRE-luciferase signal change, two-sided – cell-based, HEK293 D1, dopamine EC30, D1 allosteric modulator project, primary screen. D(1A) dopamine receptor (Homo sapiens), P21728. dopamine EC30 potentiation; actives deviate in either direction. B-score at 10 µM. 58,000 compounds, 5.9% hits;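 active = luminescence count or its row- and column-corrected plate score outside the 99.7% band of the plate's sample wells, on either side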
Htt clearance = clearance of mutant huntingtin inclusions, primary screen, imaging, HeLa Exon1htt(103Q)mCFP, confocal imaging | inhibition, % at 1.5 µM | 47,000 compounds, 0.42% hits | AID 853, 2007 | aggregate imaging; zero = plate's median compound well;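 active = inhibition of aggregate fluorescence above about 70%, also judged a hit by eye on the cell image, limit read from the data, passing the limit was not always enough; inconclusive = no rule stated for this call; inactive = not judged a hit on image review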;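 also: cells exposed to compound for three days before fixation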
M1 antag = antagonists of rat M1 muscarinic receptor; CHO-M1 cells, Fluo-4 calcium, ACh EC80 antagonist mode; hits give low values; B-score at 10 µM; 64,000 compounds, 3.4% hits;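 active = calcium fluorescence response, raw or row-and-column corrected B-score, differing from the plate sample mean either way at a set confidence level, mostly lower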
M1 ag = M1 muscarinic receptor agonists, primary screen, CHO-M1 cells, Fluo-4 calcium, agonist mode; Muscarinic acetylcholine receptor M1; Fluo-4 calcium fluorescence; hits give high values; B-score at 10 µM; 64,000 compounds, 3% hits; AID 626, 2007;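 active = fluorescence rise, raw or as B-score row- and column-corrected plate score, outside the 99.7% band of its plate's samples, either direction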
RORA act = activators of orphan receptor RORA, primary screen, cell-based, luminescence; Nuclear receptor ROR-alpha (Homo sapiens), P35398; CHO-K1 Gal4-RORA LBD luciferase reporter; percent increase over mock-subtracted basal signal; activation, % at 10 µM; 65,000 compounds, 1.5% hits;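 active = activation above the mean of all tested compounds plus 3 SD, cut at about 49% in these data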;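 also: 0% = DMSO-treated RORA cells and 100% = added signal equal to DMSO minus mock-transfected cells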
Target sequence (P35398 whole entry, looked up, the tested form may be a part): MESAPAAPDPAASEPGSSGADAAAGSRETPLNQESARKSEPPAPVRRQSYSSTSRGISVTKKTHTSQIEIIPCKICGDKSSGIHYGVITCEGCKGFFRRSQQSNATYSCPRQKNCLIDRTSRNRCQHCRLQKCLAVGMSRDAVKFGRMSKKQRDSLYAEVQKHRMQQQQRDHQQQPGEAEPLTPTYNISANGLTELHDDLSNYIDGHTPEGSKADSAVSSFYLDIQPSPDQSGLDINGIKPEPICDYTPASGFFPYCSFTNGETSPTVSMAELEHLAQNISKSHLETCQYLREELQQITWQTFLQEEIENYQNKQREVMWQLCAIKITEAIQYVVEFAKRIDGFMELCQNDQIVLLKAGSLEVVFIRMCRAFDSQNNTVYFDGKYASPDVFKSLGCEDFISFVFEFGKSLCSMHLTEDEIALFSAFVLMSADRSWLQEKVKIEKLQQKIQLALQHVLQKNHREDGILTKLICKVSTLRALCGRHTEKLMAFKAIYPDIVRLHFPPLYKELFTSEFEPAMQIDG
* = called active by the depositor; ? = inconclusive; . = no result given.

SMILES	SF-1 act	D1 allo mod	Htt clearance	M1 antag	M1 ag	RORA act
CCOC(=O)c1ccccc1NC(=O)CSc1nnnn1C1CCCCC1	5	0.06	.	-1.9	0.044	54*
CCN(c1ccccc1)c1nc2ccsc2c(=O)s1	3	1.9	.	-0.22	-0.33	29
O=C1CN(C(=O)COC(=O)CCC(=O)c2ccc3c(c2)OCCO3)c2ccccc2N1	15	-0.56	21	0.052	1.5	2
CC(=O)c1c(C)nc(-c2ccc(Cl)cc2)nc1N=CN(C)C	76*	.	35	-0.48	-0.46	68*
Cc1nc2ccccc2c(=O)n1NC(=O)COc1ccccc1	5	-2.9*	.	.	.	13
O=C(CSc1nnc(-c2ccco2)o1)N1c2ccccc2CCc2ccccc21	0	0.58	26	-0.096	1.3	-16
O=C(CSc1ncnc2c1oc1ccccc12)c1cccs1	71*	1	-54	0.21	-0.31	40
CC(C)CC(=O)CN1C(=O)C2(OCCO2)c2ccccc21	-12	-0.0025	.	2	1.2	6
Cc1onc(-c2ccccc2)c1C(=O)Nc1ccc2c(c1)OCCO2	-10	-1.5	.	0.017	-0.068	6
COc1cccc(NC(=O)c2nnn(Cc3ccc(Br)cc3F)c2N)c1	2	0.63	.	0.22	-0.64	58*
c1coc(C2Nc3ccccc3-c3nc4ccccc4n32)c1 (centres undefined)	76*	-0.36	.	-0.91	-0.34	71*
Cc1cc2nnc(SCC(=O)OC(C)C)n2c2ccccc12	.	.	56	.	.	.
O=C(CN1CCN(Cc2ccccc2F)C1=O)NCc1ccco1	.	.	-29	.	.	.
O=C(Nc1ccc(N2CCOCC2)c(F)c1)c1ccncc1	9	0.33	.	-1.4	0.67	8
Cc1ccc(OCCNC(=O)c2ccco2)cc1C	-8	0.41	-28	0.72	1.1	19
O=C(CCN1C(=O)C2C3C=CC(C3)C2C1=O)Nc1ccc(F)cc1 (centres undefined)	-1	-1.2	.	-1.5	-0.043	6
Fc1cccc(-c2cc3nc4c(c(N5CCN(c6cnccn6)CC5)n3n2)CCCC4)c1	26	0.3	32	0.0026	14*	18
C=CCOc1ccccc1/C=c1\sc2nc(-c3oc4ccccc4c3C)nn2c1=O	4	-0.055	-40	-0.28	5.2*	-5
Cc1cc2ncc(-c3ccc(Cl)cc3)c(N)n2n1	55*	-1.9	.	-0.13	1.5	35
Nc1ccc(CCc2nc3ccccc3o2)cc1	-13	-3.6*	-1	-0.81	-0.42	-40
CCC(C)c1ccc(NC(=O)C2CC2)cc1 (centres undefined)	41	0.23	30	-0.54	-0.23	4
C=CCSc1n[nH]c(-c2ccc(OCCCC)cc2)n1	68*	-0.61	.	0.21	-0.39	31
CCN(CC)c1nc2c(s1)C(=O)CC(C)(C)C2	.	.	-89	.	.	.
CC(C)(C)c1ccc(C(=O)C=[N+]=[N-])cc1	6	0.52	.	0.55	-0.96	-18
COc1ccc(S(=O)(=O)Cc2ccc(C(=O)N3CCN(c4cccc(C)c4C)CC3)o2)cc1	-28	-0.66	.	-0.5	1.3	9
SMILES	SF-1 act	D1 allo mod	Htt clearance	M1 antag	M1 ag	RORA act
O=c1cc(O)nc(SCc2ccccc2)[nH]1	-3	0.35	-9	0.18	-0.84	6
COC(=O)c1sc(NC(=O)c2ccco2)nc1C	50*	-0.79	.	0.2	-2.7	28
CCOC(=O)N1CCN(S(=O)(=O)c2cc(Br)cnc2N)CC1	15	-3.3*	.	.	.	-24
C=CCNC(=O)COc1ccc(Br)cc1Cl	24	1	22	0.35	-0.37	28
CN1CCN(CCCNc2nc3ccccc3c3nc(-c4ccccc4)nn23)CC1	8	5.9*	.	-2.2	1.9	-27
COc1ccc(-c2nn3c(-c4ccc(F)cc4)nnc3s2)cc1	4	0.99	46	-2.4	-0.21	-5
CCSC1=C(C#N)C(c2cccc(Br)c2)CC(=O)N1 (centres undefined)	-8	1.1	.	11*	0.0024	-20
O=C1CCc2cc(S(=O)(=O)N3CCCC3C(=O)NC3CCCCCCC3)ccc2N1 (centres undefined)	.	.	36	.	.	.
O=C1C(C=NCc2cccnc2)=C(O)c2ccccc21	45	-2.8	.	-0.13	0.32	53*
CCc1ccc2c(COC(=O)c3n[nH]c4ccccc34)cc(=O)oc2c1	58*	-0.53	.	0.03	0.044	28
COc1cccc2cc(C(=O)N3CCCCC3C)c(=O)oc12 (centres undefined)	.	.	-7	.	.	.
O=C(Nc1ccc(-c2nc3ncccc3o2)cc1)c1ccco1	63*	-2.1	13	0.18	-0.034	42
Cc1ccc(C2CC(c3ccco3)n3nc(N)nc3N2)cc1 (centres undefined)	16	.	-196	-0.1	0.42	14
Cc1cc2nc(-c3ccc(SCC(=O)N4CCN(C(=O)c5ccco5)CC4)nc3)[nH]c2cc1C	32	.	.	-0.58	0.59	46
CCOc1ccc(NC(=O)c2cc3n(n2)C(C(F)(F)F)CC(c2ccco2)N3)cc1 (centres undefined)	18	-7.5*	.	-1	-1.1	60*
O=C(O)C1Nc2c(C(=O)N3CCOCC3)cccc2C2C=CCC12 (centres undefined)	4	2.3	0	1.8*	-0.24	-9
CC1(C)Cc2nc3sc4c(=O)[nH]cnc4c3cc2CS1	63*	-0.079	1	0.17	-1.2	12
COc1ccc(C/C(O)=C(\C#N)c2nc3ccccc3s2)cc1	-7	-1.3	-8	-0.38	-1.3	0
CCOc1ccc(-c2nc(C#N)c(NC3CC3)o2)cc1	9	0.18	39	-1.1	-0.062	63*
COC(=O)CC1C(=O)NCCN1C(=O)Nc1ccccc1 (centres undefined)	-3	-0.19	18	0.65	-0.59	-11
CCOC(=O)N1CCN(C(=O)c2ccccc2-c2ccccc2)CC1	60*	-0.48	-132	-0.79	-0.048	17
Cc1nn(CC(N)=O)c(=O)c2ccccc12	-12	.	-25	-0.36	0.11	-24
c1csc(CSc2nnc3sc4ccccc4n23)c1	40	1.6	.	-0.42	-0.32	51*
CN1C(=O)CSc2ccc(NC(=O)NCCC3=CCCCC3)cc21	-16	.	.	-0.0049	0.82	-23
Cc1nnc(NC(=O)c2sc3ccccc3c2Cl)s1	-11	-6.4*	-53	0.5	-0.34	-25
O=c1c2ccccc2nnn1CSc1nnc2sc3ccccc3n12	40	-7.8*	-13	-0.99	0.57	-11
CC1(C)CC(=O)C(C=Nc2ccc3[nH]ncc3c2)=C(O)C1	79*	-1.2	.	-0.61	0.25	18
O=C1CC(=O)N(c2ccccc2)c2ccccc21	2	-0.39	35	-0.93	-0.83	1
C1CCN(c2nc(N3CCCC3)nc(N3CCNCC3)n2)C1	-9	-2.9	.	-0.18	-0.6	0
CCc1ccc(-n2nc3ccc(NC(=O)c4ccc5c(c4)OCO5)cc3n2)cc1	.	.	6	.	.	.

Source: PubChem
